ChEMBL document CHEMBL1772939, “Ferruginenes A-C from Rhododendron ferrugineum and their cytotoxic evaluation” (J Nat Prod, 2011)
Activity calls are given as the source filed them. The rule behind the calls is not given here.

What was measured:
HL-60 = assay: Cytotoxicity against human HL60 cells assessed as cell viability after 24 hrs by tryptan blue staining-based cell counting; assay type: functional; conditions: HL-60, 24 h
Method in brief: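 HL-60 promyelocytic leukemia cells (ATCC) kept in RPMI 1640 with 10% heat-inactivated FBS, 1% L-glutamine, 1% penicillin/streptomycin, 37 C, 5% CO2. Seeded at 0.1 × 10^6 cells/mL, grown 24 h, then exposed 24 h to compounds or 0.3% DMSO solvent. Suspension cells stained with 0.4% trypan blue and counted on a viability analyzer; IC50 from three independent experiments.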

[1] = biological target: Cannabinoid receptor 2 (Homo sapiens) (UniProt P34972); assay: Binding affinity to CB2 receptor at 20 uM by radioligand displacement assay
MCF7 = assay: Cytotoxicity against human MCF7 cells assessed as cell viability after 24 hrs by tryptan blue staining-based cell counting; assay type: functional; conditions: MCF7, 24 h
Method in brief: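 MCF-7 breast adenocarcinoma cells (ATCC) in DMEM with 10% heat-inactivated FBS, 1% L-glutamine, 1% penicillin/streptomycin, 37 C, 5% CO2. Cultured at 0.2 × 10^6 cells/mL for 48 h before 24 h exposure to compounds or 0.3% DMSO. Trypsinized cells stained with 0.4% trypan blue and counted on a viability analyzer; IC50 from three independent experiments.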

[2] = biological target: T1, 5-hydroxytryptamine receptor 1A (Homo sapiens) (UniProt P08908); assay: Binding affinity to 5HT1A receptor at 20 uM by radioligand displacement assay
T1 sequence (whole entry): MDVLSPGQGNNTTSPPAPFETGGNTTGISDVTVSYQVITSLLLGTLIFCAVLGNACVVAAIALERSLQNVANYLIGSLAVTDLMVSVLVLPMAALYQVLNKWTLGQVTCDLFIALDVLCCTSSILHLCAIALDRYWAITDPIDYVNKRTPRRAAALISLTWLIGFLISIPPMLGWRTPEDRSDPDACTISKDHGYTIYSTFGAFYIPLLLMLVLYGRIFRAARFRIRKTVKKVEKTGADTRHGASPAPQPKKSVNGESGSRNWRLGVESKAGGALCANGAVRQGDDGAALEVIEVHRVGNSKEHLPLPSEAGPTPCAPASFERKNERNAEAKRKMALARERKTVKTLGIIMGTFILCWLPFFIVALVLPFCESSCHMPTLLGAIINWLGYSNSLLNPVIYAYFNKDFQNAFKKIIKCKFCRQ

[3] = biological target: Transient receptor potential cation channel subfamily V member 1 (Homo sapiens) (UniProt Q8NER1); assay: Binding affinity to TRPV1 receptor at 20 uM by radioligand displacement assay
[4] = biological target: Cannabinoid receptor 1 (Homo sapiens) (UniProt P21554); assay: Binding affinity to CB1 receptor at 20 uM by radioligand displacement assay
[5] = Cytotoxicity against human HeLaS3 cells assessed as cell viability after 24 hrs by tryptan blue staining-based cell counting; assay type: functional; conditions: HeLa S3, 24 h
Method in brief: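 HeLa-S3 cervix carcinoma cells (ATCC) grown in RPMI 1640 with 10% heat-inactivated FBS, 1% L-glutamine, 1% penicillin/streptomycin at 37 C, 5% CO2. Plated at 0.1 × 10^6 cells/mL for 24 h, then treated 24 h with compounds or 0.3% DMSO. Cells trypsinized, stained with 0.4% trypan blue, counted on a viability analyzer; IC50 from three independent experiments.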

HEK293 = assay: Cytotoxicity against human HEK293 cells assessed as cell viability after 24 hrs by tryptan blue staining-based cell counting; conditions: HEK293, 24 h
Method in brief: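 HEK293 cells from ATCC, kept in DMEM with 10% heat-inactivated FBS, 1% L-glutamine, 1% penicillin/streptomycin, 37 C, 5% CO2. Seeded at 0.1 × 10^6 cells/mL in 24-well plates, grown 24 h, then exposed to compounds or 0.3% DMSO solvent for 24 h. Trypsinized cells stained with 0.4% trypan blue and counted by viability analyzer; IC50 from three independent experiments.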

Chain of Transient receptor potential cation channel subfamily V member 1 (Homo sapiens) (Q8NER1 whole entry): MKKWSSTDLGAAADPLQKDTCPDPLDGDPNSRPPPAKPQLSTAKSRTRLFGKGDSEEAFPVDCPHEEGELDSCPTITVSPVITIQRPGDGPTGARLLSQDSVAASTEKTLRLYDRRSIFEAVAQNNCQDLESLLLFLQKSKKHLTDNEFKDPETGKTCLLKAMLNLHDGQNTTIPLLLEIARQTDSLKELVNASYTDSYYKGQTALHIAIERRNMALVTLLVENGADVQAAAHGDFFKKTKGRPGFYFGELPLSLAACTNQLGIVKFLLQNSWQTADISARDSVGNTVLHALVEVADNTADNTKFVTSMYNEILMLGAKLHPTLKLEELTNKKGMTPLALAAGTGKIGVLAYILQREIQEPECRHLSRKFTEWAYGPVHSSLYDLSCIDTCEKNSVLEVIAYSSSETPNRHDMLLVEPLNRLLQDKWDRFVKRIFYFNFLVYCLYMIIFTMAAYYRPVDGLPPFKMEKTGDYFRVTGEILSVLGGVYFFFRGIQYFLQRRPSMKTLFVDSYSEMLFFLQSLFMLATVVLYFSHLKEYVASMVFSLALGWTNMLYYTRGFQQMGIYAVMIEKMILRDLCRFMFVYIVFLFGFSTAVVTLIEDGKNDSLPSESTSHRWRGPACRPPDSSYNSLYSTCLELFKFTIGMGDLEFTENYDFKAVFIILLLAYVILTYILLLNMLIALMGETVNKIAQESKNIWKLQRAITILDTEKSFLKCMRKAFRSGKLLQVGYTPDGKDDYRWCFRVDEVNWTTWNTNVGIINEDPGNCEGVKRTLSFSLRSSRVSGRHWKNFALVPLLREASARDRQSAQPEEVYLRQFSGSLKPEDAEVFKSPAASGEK
Chain of Cannabinoid receptor 2 (Homo sapiens) (P34972 whole entry): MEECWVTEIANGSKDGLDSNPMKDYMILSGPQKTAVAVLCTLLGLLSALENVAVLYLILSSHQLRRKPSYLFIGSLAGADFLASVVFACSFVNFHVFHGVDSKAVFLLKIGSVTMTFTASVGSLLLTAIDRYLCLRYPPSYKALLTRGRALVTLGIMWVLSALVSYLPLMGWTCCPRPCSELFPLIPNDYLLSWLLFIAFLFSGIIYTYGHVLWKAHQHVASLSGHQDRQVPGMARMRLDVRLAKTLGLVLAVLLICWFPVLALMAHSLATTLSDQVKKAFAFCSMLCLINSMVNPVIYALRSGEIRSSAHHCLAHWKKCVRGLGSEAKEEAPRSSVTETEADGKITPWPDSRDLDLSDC
Chain of Cannabinoid receptor 1 (Homo sapiens) (P21554 whole entry): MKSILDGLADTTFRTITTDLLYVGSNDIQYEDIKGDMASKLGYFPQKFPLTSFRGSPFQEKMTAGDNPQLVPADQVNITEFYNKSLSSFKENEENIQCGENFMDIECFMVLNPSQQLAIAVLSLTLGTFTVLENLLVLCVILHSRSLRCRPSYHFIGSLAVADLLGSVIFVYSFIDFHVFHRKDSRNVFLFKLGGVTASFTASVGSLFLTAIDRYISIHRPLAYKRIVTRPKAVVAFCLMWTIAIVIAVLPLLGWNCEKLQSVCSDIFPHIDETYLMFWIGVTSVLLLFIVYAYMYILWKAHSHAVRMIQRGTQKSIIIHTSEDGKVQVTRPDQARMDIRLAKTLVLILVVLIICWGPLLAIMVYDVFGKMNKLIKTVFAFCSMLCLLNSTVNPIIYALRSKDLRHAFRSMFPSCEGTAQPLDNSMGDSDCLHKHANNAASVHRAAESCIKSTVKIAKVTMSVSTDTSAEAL

Row | Compound | IC50 (HL-60) [µM] | Activity [1] | IC50 (MCF7) [µM] | Activity [2] | Activity [3] | Activity [4] | IC50 [5] [µM] | IC50 (HEK293) [µM]
1 | C=C(C/C=C/C(C)(C)O)[C@@H]1CC[C@](C)(O)[C@H]2Oc3cc(C)cc(O)c3[C@@H]12 [FERRUGINENE B] | > 20 | inactive | > 20 | inactive | Active | inactive | > 20 | –
2 | C=C(C)C(O)CCC(=C)[C@@H]1CC[C@](C)(O)[C@H]2Oc3cc(C)cc(O)c3[C@@H]12 (some centres not stated) [FERRUGINENE A] | > 20 | inactive | > 20 | inactive | inactive | inactive | > 20 | –
3 | C=C(C)C(O)CCC(=C)[C@@H]1CCC(C)=C[C@H]1c1c(O)cc(C)cc1O (mixture of isomers) [FERRUGINENE C] | > 13.7 | Active | > 20 | inactive | inactive | inactive | > 20 | > 20
